According to PubChem BioAssay:
A number with no mark means an inactive call. Results filed as inconclusive are left out. Active and inactive are the calls of the source.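 How the source made its calls, unless noted: active means viability increase at or above a cutoff of the median across tested compounds plus 3 SD (cut at about 8.5% in these data, passing the limit was not always enough); inconclusive means some gains above the cutoff, reason not given; inactive means the rest.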

Legend:
[1] = OD615 S. cerevisiae growth inhibition, permissive medium, pilot counter-assay, permissive growth control for S. cerevisiae lifespan shortening project (AID 705;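 active means growth inhibition above 25% in both replicates, a cutoff set 3 SD above the mean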); conditions: OD615, 24 h, at 10 µM, stronger effect = higher value
Procedure, shortened: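 Material: engineered DeaD yeast; compound dosing: one dose 10 µM, DMSO 0.25% final; measure: yeast growth inhibition indicated by reduced 24 h OD615; detection: OD615 turbidity read; incubation: cells pre-grown 4 h, then 24 h compound exposure, 30 °C humidified; medium: permissive synthetic complete medium with raffinose and galactose carbon sources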

[2] = Restrictive medium S. cerevisiae growth inhibition, OD615, pilot screen of yeast lifespan reduction project, restrictive growth control (AID 706;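 active means growth inhibition above a set limit, 3 SD over mean compound inhibition, in both replicates, cut at about 43% in these data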;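 further: modified DeaD lifespan yeast strain shifted to restrictive glucose medium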); conditions: OD615, 48 h, at 10 µM, stronger effect = higher value
Procedure, shortened: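 material = engineered S. cerevisiae DeaD strain | medium = glucose-based CSMM-D restrictive medium | times = 4 h pre-incubation, 48 h exposure at 30 °C | technique = OD615 absorbance reading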

[3] = viability gain of MRP-1-high H69AR cells under doxorubicin, pilot screen, MRP-1 activator project, CellTiter-Glo, duplicate (AID 807); conditions: H69AR viability with doxorubicin, CellTiter-Glo luminescence; at 10 µM; stronger effect = higher value;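 further: compound pretreatment 18-22 h then 72 h combined with doxorubicin; 0% = doxorubicin alone and 100% = vehicle without doxorubicin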
[4] = growth suppression of beta-catenin knockout HCT116, pilot screen, human colon tumor cells (AID 823;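 active means cell viability at or below a set limit in both duplicate runs, the limit being the all-compound median minus 4 SD, cut at about 23% in these data, passing the limit was not always enough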;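 further: 0% = wells killed by 20 µM Hyamine and 100% = untreated DMSO cell wells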); conditions: CellTiter-Glo, 60 h, at 10 µM, stronger effect = lower value
[5] = growth suppression of PTEN-deleted HCT116, pilot screen, cell-based, HCT116 clonal line, CellTiter-Glo (AID 824;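 active means viability at or below 27.92% in each of two runs, the all-compound median minus 4 SD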;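 further: 0% = 20 µM Hyamine control and 100% = vehicle cell control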); conditions: 60 h, at 10 µM, stronger effect = lower value
[6] = inhibitors of the yeast RAM network, pilot screen, dse1pr::URA3 reporter, 5-FOA selection (AID 869;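 active means inhibition over a set limit, the all-compound mean plus 3 SD, in both replicate runs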;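 further: 0% = DMSO wells with no growth and 100% = 10 µM 1-NA-PP1 with full growth; RAM network block rescues cells from 5-FOA so hits raise OD615 growth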); conditions: S. cerevisiae dse1pr::URA3 5-FOA growth, OD615, 2 d; at 10 µM; stronger effect = higher value; strain carries analog-sensitive mutant Cbk1 kinase
[7] = RAM signaling pathway blockade in yeast – S. cerevisiae, Pdr1DBD-CYC8 efflux-inhibited sensitized strain, primary screen (AID 1298;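 active means RAM network inhibition above 8.4% in each of two replicates, 3 SD over the compound average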;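 further: 0% = DMSO untreated cells without growth and 100% = 10 µM 1-NA-PP1 full growth; higher means more yeast growth rescued from 5-FOA killing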); conditions: S. cerevisiae cbk1-as DSE1-URA3 strain, 5-FOA growth OD615, 2 d; at 50 µM; stronger effect = higher value

CCN(CCNC(=O)Cn1c(=O)sc2ccccc21)c1ccccc1
growth inhibition [1]: -10.6% | growth inhibition [2]: 2.42% | viability increase [3]: -3.76% | viability [4]: 92.2% | viability [5]: 84.9% | inhibition [6]: 1.57% | RAM network inhibition [7]: 2.04%

COC(=O)C1=CNC=C(C(=O)OC)C1c1ccc(C(=O)OC)cc1
growth inhibition [1]: 1.55% | growth inhibition [2]: 6.7% | viability increase [3]: -3.35% | viability [4]: 93.5% | viability [5]: 98.3% | inhibition [6]: 0.165% | RAM network inhibition [7]: 2.17%

O=C1C(Cl)=C(N2CCCCCC2)C(=O)N1c1ccccc1
growth inhibition [1]: -12.4% | growth inhibition [2]: -16.4% | viability increase [3]: -0.88% | viability [4]: 91.3% | viability [5]: 93.2% | inhibition [6]: 0.8% | RAM network inhibition [7]: 3.09%

CN(C)S(=O)(=O)c1ccc(C(=O)Nc2ccc(F)cc2F)cc1
growth inhibition [1]: -14.5% | growth inhibition [2]: 0.42% | viability increase [3]: 1.08% | viability [4]: 95.5% | viability [5]: 94.4% | inhibition [6]: 0.29% | RAM network inhibition [7]: 2.9%

Cc1nc2ccccc2c2oc(C(=O)N3CCc4ccccc4C3)cc12
growth inhibition [1]: -17.8% | growth inhibition [2]: -23.5% | viability increase [3]: -3.07% | viability [4]: 73.1% | viability [5]: 72.5% | inhibition [6]: 1.98% | RAM network inhibition [7]: 3.91%

Brc1cccc(-c2nnc(SCc3ccon3)n2-c2ccccc2)c1
growth inhibition [1]: -5.09% | growth inhibition [2]: 3.47% | viability increase [3]: -5.94% | viability [4]: 92.3% | viability [5]: 78.7% | inhibition [6]: 1.46% | RAM network inhibition [7]: 0.07%

CCOC(=O)CC1C(=O)NCCN1C(=O)c1cc2c(=O)n3cccc(C)c3nc2s1 (configuration not stated)
growth inhibition [1]: -11% | growth inhibition [2]: -11.3% | viability increase [3]: -3.53% | viability [4]: 98% | viability [5]: 98.8% | inhibition [6]: -0.035% | RAM network inhibition [7]: -1.37%

Cc1ccccc1-c1c(C)oc2cc(O)ccc2c1=O
growth inhibition [1]: 1.68% | growth inhibition [2]: -0.005% | viability increase [3]: -4.28% | viability [4]: 96.8% | viability [5]: 92.2% | inhibition [6]: 2.21% | RAM network inhibition [7]: 2.67%

COc1ccc(-n2nnc3c(=O)n(CC(=O)N4CCC(C)CC4)cnc32)cc1
growth inhibition [1]: 8.16% | growth inhibition [2]: 3.46% | viability increase [3]: -0.52% | viability [4]: 95.8% | viability [5]: 92.3% | inhibition [6]: 1.77% | RAM network inhibition [7]: 2.64%

CC(NC(=O)C1CCC1)c1ccc2c(c1)OCO2 (configuration not stated)
growth inhibition [1]: -10% | growth inhibition [2]: -5.42% | viability increase [3]: -2.08% | viability [4]: 97.5% | viability [5]: 91.7% | inhibition [6]: 1.67% | RAM network inhibition [7]: 0.83%

O=C(CN1CCOc2ccccc21)NCc1ccco1
growth inhibition [1]: -11.6% | growth inhibition [2]: -14.4% | viability increase [3]: -4.51% | viability [4]: 88.1% | viability [5]: 82.9% | inhibition [6]: 0.09% | RAM network inhibition [7]: 0.05%

CCCCNC(=O)CCCn1c(=O)[nH]c2ccc(Br)cc2c1=O
growth inhibition [1]: -13% | growth inhibition [2]: -18% | viability increase [3]: -0.78% | viability [4]: 97.9% | viability [5]: 92.7% | inhibition [6]: 0.635% | RAM network inhibition [7]: 1.08%

CCN1CCCC1CNC(=O)Cn1cc2c(n1)CCC(C)C2 (configuration not stated)
growth inhibition [1]: -3.58% | growth inhibition [2]: 0.66% | viability increase [3]: -1.37% | viability [4]: 91.7% | viability [5]: 100% | inhibition [6]: 0.72% | RAM network inhibition [7]: 1.7%

Cc1ccnc(NC2c3ccccc3C(=O)N2Cc2ccccc2Cl)c1 (configuration not stated)
growth inhibition [1]: 4.26% | growth inhibition [2]: 2.1% | viability increase [3]: -3.54% | viability [4]: 73% | viability [5]: 86.8% | inhibition [6]: 2.44% | RAM network inhibition [7]: 3.54%

CCCc1cc(C(=O)Nc2cc(OC)c(Cl)cc2OC)no1
growth inhibition [1]: -4.69% | growth inhibition [2]: 4.3% | viability increase [3]: -4.41% | viability [4]: 89.5% | viability [5]: 88.8% | inhibition [6]: 0.45% | RAM network inhibition [7]: 7.36%

COc1ccc(CNC(=O)CCS(=O)(=O)c2cccc3nonc23)cc1
growth inhibition [1]: -4.22% | growth inhibition [2]: -26.3% | viability increase [3]: -2.89% | viability [4]: 95.8% | viability [5]: 100% | inhibition [6]: 1.94% | RAM network inhibition [7]: 6.09%

Cc1nc(CCNC(=O)COc2ccccc2)cs1
growth inhibition [1]: -11% | growth inhibition [2]: -3.25% | viability increase [3]: -0.26% | viability [4]: 103% | viability [5]: 96.5% | inhibition [6]: 1.14% | RAM network inhibition [7]: 7.03%

CCN(CC)CCNC(=O)c1cc2c(-c3ccc(Cl)cc3)nn(C)c2s1
growth inhibition [1]: -4.4% | growth inhibition [2]: 2.85% | viability increase [3]: -8.35% | viability [4]: 2.18% (active) | viability [5]: 1.95% (active) | inhibition [6]: 0.905% | RAM network inhibition [7]: 4.19%

CC(O)c1cccc(NC(=O)CCC(=O)O)c1 (configuration not stated)
growth inhibition [1]: 0.85% | growth inhibition [2]: -3.43% | viability increase [3]: -2.35% | viability [4]: 98.9% | viability [5]: 95.4% | inhibition [6]: 1.97% | RAM network inhibition [7]: -1.13%

CCOC(=O)N1CCC(NC(=O)c2cc3ccccn3n2)CC1
growth inhibition [1]: 1.83% | growth inhibition [2]: 1.79% | viability increase [3]: 0.34% | viability [4]: 97.5% | viability [5]: 101% | inhibition [6]: 1.8% | RAM network inhibition [7]: 0.26%

Cc1ccc(C2=[N+]([O-])C3(CCCCC/C3=N\O)N(O)C2(C)C)o1 (configuration not stated)
growth inhibition [1]: -1.35% | growth inhibition [2]: -2.15% | viability increase [3]: -1.16% | viability [4]: 99% | viability [5]: 93.7% | inhibition [6]: -0.505% | RAM network inhibition [7]: 1.01%

COc1ccc(OCCOC(=O)Nc2ccccc2)cc1
growth inhibition [1]: -13.2% | growth inhibition [2]: -6.21% | viability increase [3]: 1.53% | viability [4]: 93.4% | viability [5]: 94.1% | inhibition [6]: 1.64% | RAM network inhibition [7]: 5.48%

Nc1cccc(-n2nncc2-c2ccc(Cl)cc2)c1
growth inhibition [1]: -6.67% | growth inhibition [2]: -5.47% | viability increase [3]: -1.43% | viability [4]: 99.3% | viability [5]: 91.8% | inhibition [6]: 1.98% | RAM network inhibition [7]: 3.64%

COc1ccc(-c2nc(CS(=O)CC(=O)NCC3CCCO3)c(C)o2)cc1 (configuration not stated)
growth inhibition [1]: -7.51% | growth inhibition [2]: 15.5% | viability increase [3]: -2.38% | viability [4]: 97.8% | viability [5]: 102% | inhibition [6]: -0.795% | RAM network inhibition [7]: 4.03%

CC(C)c1nnc(NC(=O)c2cccs2)s1
growth inhibition [1]: -15% | growth inhibition [2]: -8.46% | viability increase [3]: 0.84% | viability [4]: 95.5% | viability [5]: 86.4% | inhibition [6]: 1.23% | RAM network inhibition [7]: 6.85%

O=C(NC1CCCC1)C1c2ccccc2C(=O)N1CCCN1CCOCC1 (configuration not stated)
growth inhibition [1]: -2.13% | growth inhibition [2]: -1.37% | viability increase [3]: -1.72% | viability [4]: 97.2% | viability [5]: 98.4% | inhibition [6]: 1.2% | RAM network inhibition [7]: 1.51%

CCCN1CCC(N(C)CCc2ccc(OC)c(OC)c2)CC1
growth inhibition [1]: -7.87% | growth inhibition [2]: -16.1% | viability increase [3]: -0.93% | viability [4]: 88.4% | viability [5]: 94.5% | inhibition [6]: 0.465% | RAM network inhibition [7]: 2.37%

O=C(O)CC(NC(=O)OCc1ccccc1)c1ccccc1 (configuration not stated)
growth inhibition [1]: 2.56% | growth inhibition [2]: -5.79% | viability increase [3]: -1.78% | viability [4]: 91.7% | viability [5]: 96.5% | inhibition [6]: 1.17% | RAM network inhibition [7]: -0.33%

CC1CN(Cc2nc3c(c(=O)n(C)c(=O)n3C)n2Cc2ccccc2)CC(C)O1 (configuration not stated)
growth inhibition [1]: -2.62% | growth inhibition [2]: 3.58% | viability increase [3]: -0.81% | viability [4]: 106% | viability [5]: 100% | inhibition [6]: 0.15% | RAM network inhibition [7]: 2.1%

CC(C)(C)NC(=O)c1cnn2c1NC(c1ccc(F)cc1)CC2C(F)(F)F (configuration not stated)
growth inhibition [1]: -14.6% | growth inhibition [2]: -18.1% | viability increase [3]: -0.08% | viability [4]: 89.5% | viability [5]: 87.1% | inhibition [6]: 3.81% | RAM network inhibition [7]: 6.9%

Cc1cc(C)nc(SCC(=O)N2CCCCC2)n1
growth inhibition [1]: -13.6% | growth inhibition [2]: -20% | viability increase [3]: 0.71% | viability [4]: 97.4% | viability [5]: 101% | inhibition [6]: 2.34% | RAM network inhibition [7]: 0.74%

CCCn1c(CN2CCN(C(=O)c3ccco3)CC2)nc2c1c(=O)n(C)c(=O)n2C
growth inhibition [1]: -14.1% | growth inhibition [2]: -25.5% | viability increase [3]: -1.84% | viability [4]: 97% | viability [5]: 93.8% | inhibition [6]: 0.34% | RAM network inhibition [7]: 2.82%

O=C(CCN1C(=O)c2ccccc2C1=O)N1CCN(Cc2ccc(Cl)cc2Cl)CC1
growth inhibition [1]: -8.77% | growth inhibition [2]: -18% | viability increase [3]: 1.45% | viability [4]: 98.3% | viability [5]: 104% | inhibition [6]: 1.12% | RAM network inhibition [7]: 7.67%

CC/C(=C\C(=O)c1ccncc1)Nc1ccc(O)cc1
growth inhibition [1]: -4.59% | growth inhibition [2]: 8.96% | viability increase [3]: -3.41% | viability [4]: 92.8% | viability [5]: 83.7% | inhibition [6]: 1.58% | RAM network inhibition [7]: 2.31%

CCCc1cc(C(=O)Nc2sc(C(C)=O)c(C)c2C(=O)OCC)no1
growth inhibition [1]: -18.8% | growth inhibition [2]: -30.5% | viability increase [3]: -4.9% | viability [4]: 86.2% | viability [5]: 78.4% | inhibition [6]: 1.46% | RAM network inhibition [7]: 3.25%

CCOc1ccc(S(=O)(=O)n2ccnc2)c2ccccc12
growth inhibition [1]: -2.9% | growth inhibition [2]: 0.2% | viability increase [3]: -1.1% | viability [4]: 101% | viability [5]: 106% | inhibition [6]: 0.31% | RAM network inhibition [7]: 2.78%
